The record followed here is ChEMBL document CHEMBL1828535, “Synthesis and in vitro activity of novel N-3 acylated TSAO-T compounds against HIV-1 and HCV” (Eur J Med Chem, 2011).

What is called EC50 is the concentration that produces a half-maximal response. The CC50 is the concentration at which the toxic effect on the cells reaches its halfway point.

Structures are written as SMILES. Active and inactive are the calls of the source. No cut-off for these calls is given here.

Data set [1] relates to Human immunodeficiency virus 1. The data set can be described thus: Antiviral activity against HIV1 3B infected in human CEM cells assessed as inhibition of virus-induced cytopathicity after 4 days. It is filed as functional, organism-based. The following applies: Human immunodeficiency virus 1, 3B, CCRF-CEM, 96 h. In outline: (§1)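 CEM cells at 4 x 10⁶/mL infected with HIV-1 IIIB or HIV-2 ROD at ~100 CCID₅₀ per mL of cell suspension; compound present; syncytia formation scored microscopically after 4 days; EC₅₀ = concentration inhibiting virus-induced cytopathicity by 50%.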

The test system of data set [2] is Human immunodeficiency virus 2. The data set can be described thus: Antiviral activity against HIV2 ROD infected in human CEM cells assessed as inhibition of virus-induced cytopathicity after 4 days. The following applies: Human immunodeficiency virus 2, ISOLATE ROD, CCRF-CEM, 96 h. The format is functional, organism-based. In outline:
as §1
For orientation: Cytopathic effects are the visible damage that an infection or toxin causes in cultured cells.

A short description of data set [3]: Cytotoxicity against human CEM cells after 4 days. To be noted: CEM (CCRF-CEM) cells. The format is cell-based. Summed up: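 CC₅₀ taken as concentration inhibiting CEM cell proliferation by 50%.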
In another data set the test system is Hepatitis C virus. The data set can be described thus: Antiviral activity against HCV2a JFH1 infected in human Huh7 cells assessed as inhibition of viral replication after 72 hrs by luciferase reporter gene assay. It is filed as functional, organism-based, Hepacivirus hominis. To be noted: JFH-1, Huh-7, 72 h.
A short description of data set [4]: Cytotoxicity against human HuH7 cells after 72 hrs. It is filed as cell-based, Huh-7.
Data set [5] concerns Human immunodeficiency virus 1. The data set can be described thus: Antiviral activity against HIV1 harboring reverse transcriptase E138K mutant infected in human CEM cells assessed as inhibition of virus-induced cytopathicity after 4 days. The format is functional, organism-based. To be noted: CCRF-CEM. In outline: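 CEM cells at 4 x 10⁶ cells/mL infected with HIV-1/E138K (RT mutant strain selected under TSAO-m³T) at about 100 CCID₅₀ per mL of cell suspension. Syncytia formation scored microscopically after 4 days. EC₅₀ taken as the concentration inhibiting virus-induced cytopathicity by 50%.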

Data set [6] can be described thus: Chemical stability of the compound in phosphate buffered saline assessed as compound degradation after 72 hrs. To be noted: buffer. The format is physicochemical. Summed up:
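Compound held in PBS at 37 °C for 72 h; degradation judged by comparing LCMS spectra before and after incubation.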

For the compound `Cc1cn([C@@H]2O[C@H](CO[Si](C)(C)C(C)(C)C)[C@@]3(OS(=O)(=O)C=C3N)[C@H]2O[Si](C)(C)C(C)(C)C)c(=O)n(C(=O)CCCC(=O)OCc2ccccc2)c1=O`, the results for the EC50 (in data set [1]; in data set [2]; in the data set on Hepatitis C virus) were 0.04 µM, no less than 4 µM and 10 µM, respectively. Half-maximal cytotoxicity in data set [3] (CC50 at 96 h) was put at 9.2 µM. This compound also gave a CC50 at 72 h in data set [4] greater than 100 µM. Also, in data set [5], the inhibition result is “inactive”. In data set [6], the Stability result is given as “Stable”.
For `CSC(=O)CCCC(=O)n1c(=O)c(C)cn([C@@H]2O[C@H](CO[Si](C)(C)C(C)(C)C)[C@@]3(OS(=O)(=O)C=C3N)[C@H]2O[Si](C)(C)C(C)(C)C)c1=O`, the EC50 was 0.037 µM in data set [1], no less than 4 µM in data set [2] and 7 µM in the data set on Hepatitis C virus. Further, the CC50 at 96 h in data set [3] came out at 9.9 µM. Also, in data set [4], the CC50 at 72 h is greater than 100 µM. For the same compound, in data set [5], the inhibition result was “inactive”. For the same compound, in data set [6], the Stability result was “Stable”.
Regarding `Cc1cn([C@@H]2O[C@H](CO[Si](C)(C)C(C)(C)C)[C@@]3(OS(=O)(=O)C=C3N)[C@H]2O[Si](C)(C)C(C)(C)C)c(=O)n(C(=O)CCCC(=O)NCc2ccccc2)c1=O`, the figures for the EC50 (in data set [1]; in data set [2]; in the data set on Hepatitis C virus) were 0.052 µM, no less than 4 µM and 7.6 µM, respectively. In addition, it took 8.8 µM to reach half-maximal cytotoxicity in data set [3] (CC50 at 96 h). In addition, the CC50 at 72 h in data set [4] was greater than 100 µM. Also, the inhibition result in data set [5] was “inactive”. In data set [6], the Stability entry is on record as “Stable”.
`Cc1cn([C@@H]2O[C@H](CO[Si](C)(C)C(C)(C)C)[C@@]3(OS(=O)(=O)C=C3N)[C@H]2O[Si](C)(C)C(C)(C)C)c(=O)n(C)c1=O`: the EC50 is 0.037 µM in data set [1], greater than 250 µM in data set [2] and greater than 100 µM in the data set on Hepatitis C virus. The compound also registered a CC50 at 96 h in data set [3] of 115 µM. The compound further gave a 50% cytotoxic concentration (CC50) at 72 h in data set [4] greater than 100 µM. Besides, the inhibition result in data set [5] is “inactive”.
Take `Cc1cn([C@@H]2O[C@H](CO[Si](C)(C)C(C)(C)C)[C@@]3(OS(=O)(=O)C=C3N)[C@H]2O[Si](C)(C)C(C)(C)C)c(=O)n(C(=O)CCCC(N)=O)c1=O`: the results for the EC50 (in data set [1]; in data set [2]; in the data set on Hepatitis C virus) were 0.038 µM, no less than 4 µM and 9 µM, respectively. The compound also yielded a CC50 at 96 h in data set [3] of 8.7 µM. The compound also displayed a CC50 at 72 h in data set [4] greater than 100 µM. In data set [5], the inhibition entry is “inactive”. Moreover, the Stability result in data set [6] was “Stable”.
Take `Cc1cn([C@@H]2O[C@H](CO[Si](C)(C)C(C)(C)C)[C@@]3(OS(=O)(=O)C=C3N)[C@H]2O[Si](C)(C)C(C)(C)C)c(=O)n(C(=O)C2CC2)c1=O`: the values for the EC50 (in data set [1]; in data set [2]; in the data set with Hepatitis C virus) were 0.042 µM, no less than 4 µM and 8.5 µM, respectively. For the same compound, the midpoint of cytotoxicity in data set [3], the CC50 at 96 h, lay at 11 µM. Moreover, the CC50 at 72 h in data set [4] is greater than 100 µM. Moreover, in data set [5], the inhibition result was “inactive”. In addition, the Stability result in data set [6] is reported as “Stable”.
`COC(=O)c1cccc(C(=O)n2c(=O)c(C)cn([C@@H]3O[C@H](CO[Si](C)(C)C(C)(C)C)[C@@]4(OS(=O)(=O)C=C4N)[C@H]3O[Si](C)(C)C(C)(C)C)c2=O)c1`: the values for the EC50 (in data set [1]; in data set [2]; in the data set on Hepatitis C virus) were 0.041 µM, no less than 4 µM and 8.2 µM, respectively. The CC50 at 96 h in data set [3] is 14 µM. For the same compound, in data set [4], the 50% cytotoxic concentration (CC50) at 72 h was greater than 100 µM. Also, the inhibition entry in data set [5] was “inactive”. In addition, the Stability entry in data set [6] is recorded as “Stable”.
As for `CNC(=O)CCCCn1c(=O)c(C)cn([C@@H]2O[C@H](CO[Si](C)(C)C(C)(C)C)[C@@]3(OS(=O)(=O)C=C3N)[C@H]2O[Si](C)(C)C(C)(C)C)c1=O`, in data set [2], the EC50 was greater than 10 µM. This compound also displayed a CC50 at 96 h in data set [3] of 10 µM. In addition, the inhibition entry in data set [5] was “inactive”.
`C[C@@]1(O)[C@H](O)[C@@H](CO)O[C@H]1n1ccc(N)nc1=O`: in the data set on Hepatitis C virus, the EC50 is 2.4 µM. Further, the CC50 at 72 h in data set [4] was greater than 33 µM. In addition, in data set [5], the inhibition entry was “inactive”.
With `Cc1cn([C@@H]2O[C@H](CO[Si](C)(C)C(C)(C)C)[C@@]3(OS(=O)(=O)C=C3N)[C@H]2O[Si](C)(C)C(C)(C)C)c(=O)n(C(=O)CCCC(=O)N(C)C)c1=O`, the EC50 in data set [1] is 0.032 µM; in data set [2] it was no less than 4 µM; with Hepatitis C virus, 4.4 µM. Also, the CC50 at 96 h in data set [3] came to 9.5 µM. The compound further registered a CC50 at 72 h in data set [4] greater than 100 µM. Further, in data set [5], the inhibition entry is “inactive”. Besides, the Stability entry in data set [6] was “Stable”.
Consider `Cc1cn([C@@H]2O[C@H](CO[Si](C)(C)C(C)(C)C)[C@@]3(OS(=O)(=O)C=C3N)[C@H]2O[Si](C)(C)C(C)(C)C)c(=O)n(C(=O)CCCC(=O)OC(C)(C)C)c1=O`, for which the results for the 50% effective concentration (EC50) (in data set [1]; in data set [2]; in the data set on Hepatitis C virus) were 0.033 µM, no less than 4 µM and 11 µM, respectively. Besides, the CC50 at 96 h in data set [3] is 11 µM. In data set [4], the CC50 at 72 h is greater than 100 µM. Moreover, the inhibition entry in data set [5] is “inactive”. Further, the Stability entry in data set [6] is “Stable”.
Regarding `Cc1cn([C@@H]2O[C@H](CO[Si](C)(C)C(C)(C)C)[C@@]3(OS(=O)(=O)C=C3N)[C@H]2O[Si](C)(C)C(C)(C)C)c(=O)n(C(=O)CCCBr)c1=O`, the values for the EC50 (in data set [1]; in data set [2]; with Hepatitis C virus) were 0.052 µM, no less than 4 µM and 43 µM, respectively. Besides, the cytotoxic concentration (CC50) at 96 h in data set [3] worked out at 11 µM. In data set [4], this compound registered a CC50 at 72 h greater than 100 µM. Besides, in data set [5], the inhibition result is “inactive”. In addition, the Stability result in data set [6] was “Stable”.
For the compound `COC(=O)CCCC(=O)n1c(=O)c(C)cn([C@@H]2O[C@H](CO[Si](C)(C)C(C)(C)C)[C@@]3(OS(=O)(=O)C=C3N)[C@H]2O[Si](C)(C)C(C)(C)C)c1=O`, the EC50 is 0.054 µM in data set [1], no less than 4 µM in data set [2] and 11 µM with Hepatitis C virus. This compound also showed a CC50 at 96 h in data set [3] of 9.9 µM. In addition, the CC50 at 72 h in data set [4] is greater than 100 µM. In addition, the inhibition entry in data set [5] is “inactive”. Besides, the Stability entry in data set [6] is “Stable”.
The compound `Cc1cn([C@@H]2O[C@H](CO[Si](C)(C)C(C)(C)C)[C@@]3(OS(=O)(=O)C=C3N)[C@H]2O[Si](C)(C)C(C)(C)C)c(=O)n(C(=O)OC(C)(C)C)c1=O` returned a CC50 at 96 h in data set [3] of 26 µM. Besides, in data set [5], the inhibition entry is “inactive”.
In the case of `Cc1cn([C@@H]2O[C@H](CO[Si](C)(C)C(C)(C)C)[C@@]3(OS(=O)(=O)C=C3N)[C@H]2O[Si](C)(C)C(C)(C)C)c(=O)n(C(=O)c2ccccc2)c1=O`, the results for the EC50 (in data set [1]; in data set [2]; with Hepatitis C virus) were 0.049 µM, no less than 4 µM and 9.8 µM, respectively. Also, the CC50 at 96 h in data set [3] was found to be 54 µM. Further, the CC50 at 72 h in data set [4] is greater than 100 µM. Besides, the inhibition entry in data set [5] is “inactive”. Moreover, the Stability entry in data set [6] was “Stable”.
For `CNC(=O)CCCC(=O)n1c(=O)c(C)cn([C@@H]2O[C@H](CO[Si](C)(C)C(C)(C)C)[C@@]3(OS(=O)(=O)C=C3N)[C@H]2O[Si](C)(C)C(C)(C)C)c1=O`, the EC50 was 0.059 µM in data set [1], no less than 4 µM in data set [2] and 12 µM in the data set on Hepatitis C virus. In data set [3], this compound registered a CC50 at 96 h of 9.1 µM. The same compound registered a CC50 at 72 h in data set [4] greater than 100 µM. Further, the inhibition result in data set [5] was “inactive”. The Stability entry in data set [6] was “Stable”.
With `Cc1cn([C@@H]2O[C@H](CO[Si](C)(C)C(C)(C)C)[C@@]3(OS(=O)(=O)C=C3N)[C@H]2O[Si](C)(C)C(C)(C)C)c(=O)[nH]c1=O`, the EC50 was greater than 20 µM in data set [2] and 14 µM with Hepatitis C virus. The compound also registered a CC50 at 96 h in data set [3] of 12 µM. For the same compound, the CC50 at 72 h in data set [4] was greater than 100 µM. For the same compound, the inhibition entry in data set [5] was “inactive”.
Turning to `COC(=O)n1c(=O)c(C)cn([C@@H]2O[C@H](CO[Si](C)(C)C(C)(C)C)[C@@]3(OS(=O)(=O)C=C3N)[C@H]2O[Si](C)(C)C(C)(C)C)c1=O`, the EC50 in data set [1] is 0.07 µM; in data set [2], no less than 100 µM; with Hepatitis C virus, greater than 100 µM. In data set [3], the CC50 at 96 h is greater than 100 µM. The CC50 at 72 h in data set [4] was greater than 100 µM. Besides, in data set [5], the inhibition result was “inactive”. Moreover, in data set [6], the Stability entry is “Stable”.
